Compound activity (PubChem)
GPR7 antagonist: GPR7 receptor antagonists, primary screen, cell-based, fluorescence, single concentration | Neuropeptides B/W receptor type 1 (Homo sapiens), P48145 | GPR7-expressing cells, fluorescence antagonist assay | inhibition, % at 4.4 µM | 1.1% of 290,000 active; in the data active means inhibition above about 16%, passing the limit was not always enough;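 further: cells stimulated with the agonist NPW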
Target sequence (P48145 whole entry, looked up): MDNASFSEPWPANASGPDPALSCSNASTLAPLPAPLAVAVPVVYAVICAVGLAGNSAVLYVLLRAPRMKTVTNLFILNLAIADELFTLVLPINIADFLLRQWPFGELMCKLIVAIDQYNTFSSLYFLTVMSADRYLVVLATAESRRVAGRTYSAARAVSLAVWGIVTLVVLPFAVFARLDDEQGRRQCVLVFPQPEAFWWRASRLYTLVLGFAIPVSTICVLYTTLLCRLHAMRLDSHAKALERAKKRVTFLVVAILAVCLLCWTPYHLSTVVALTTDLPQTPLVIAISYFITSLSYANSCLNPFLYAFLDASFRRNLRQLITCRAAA
OX1R antag-1: OX1R (HCRTR1) antagonists, primary screen, fluorescence, CHO/OX1R cells, Fluo-8 calcium, orexin A. Fluo-8 calcium fluorescence. 0.43% of 330,000 active. inhibition, % at 5 µM. Orexin/Hypocretin receptor type 1 (Homo sapiens), O43613;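 active means inhibition above its plate's threshold, mean inhibition of all tested compounds on the plate plus 3 SD, cut at about 37% in these data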
OX1R antag-2: antagonists of human orexin 1 receptor (OX1R); Orexin/Hypocretin receptor type 1 (Homo sapiens), O43613; OX1R-expressing cells, FRET antagonist read-out; inhibition, % at 6.6 µM; 1.8% of 330,000 active; AID 485270, 2010; in the data active means inhibition mostly above about 38%, no sharp cut-off; inactive means mostly below about 40%
CHO parental Ca: ATP-evoked calcium signal inhibitors, parental CHO, primary screen, counter-screen for OX1R antagonist project, cell-based, fluorescence, Fluo-8 calcium dye | parental CHO-K1, ATP-induced calcium, Fluo-8 fluorescence | 0.63% of 330,000 active | inhibition, % at 5.6 µM | AID 463079, 2010;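 active means inhibition above that plate's mean sample inhibition plus 3 SD, cut at about 26% in these data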
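test system = CHO parental line | reagent = ATP stimulus | measured by = intracellular calcium via Fluo-8 no-wash fluorescent dye | control set = ATP and no-ATP DMSO wells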
MPTP inh: mitochondrial permeability transition pore inhibitors, primary screen, biochemical, isolated mouse mitochondria, absorbance. 1.4% of 360,000 active. AID 602449, 2012. inhibition, % at 10 µM. Ca2+ swelling absorbance, 30 min;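 active means inhibition of 50% or more, scaled per plate between neutral and stimulator controls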
Rh123 counter: fluorescence retest of MPTP screen hits in isolated mitochondria, single concentration; membrane potential, Rhodamine 123 fluorescence; inhibition, % at 10 µM; shares compounds with MPTP inh; AID 624504, 2012; 78% of 5,000 active; in the data active means inhibition above about 22%
MPTP abs DR: mitochondrial permeability transition pore inhibitors, dose response, biochemical, absorbance, uHTS hits. shares compounds with MPTP inh. isolated mitochondria swelling. IC50, µM. 58% of 780 active. AID 651561, 2012; in the data active means IC50 below about 20 µM
MPTP cs DR: fluorescent counter-screen in isolated mitochondria, dose response, counter-screen for MPTP inhibitor project, biochemical, fluorescence, uHTS hits; isolated mitochondria counterscreen, fluorescence read-out; shares compounds with MPTP inh; AID 651564, 2012; IC50, µM; 49% of 780 active; in the data active means IC50 below about 80 µM
A number is an active result; n = inactive; x = no result shown; ! = a repeat was not active. Sampled rows, rich in hits. Any-hit rate of the full collection: about 3.8%.

SMILES	GPR7 antagonist	OX1R antag-1	OX1R antag-2	CHO parental Ca	MPTP inh	Rh123 counter	others
CN1CCN(C(=O)c2ccc(N(Cc3ccc(Cl)cc3)S(C)(=O)=O)cc2)CC1	n	n	n	n	n	x
CCCSc1nnc(NC(=O)c2sc3nc(-c4cccs4)ccc3c2N)s1	n	n	n	n	76	32
O=C(Cc1ccc(Cl)cc1)Nc1ccc(SC(F)F)cc1	n	n	n	n	92	105
Cc1ccc(S(=O)(=O)NCc2ccccc2)s1	n	n	n	n	n	x
CCCOc1ccc(S(=O)(=O)NNC(=O)c2cc3ccccc3o2)cc1	n	n	n	n	66.1	31.4
COc1ccc(/C(C)=N/NC(=O)CNC(=O)/C=C\c2ccco2)cc1	n	n	n	n	n	x
C(=C\c1nc(N2CCCC2)c2ccccc2n1)/c1ccccc1	n	n	n	n	89.7	94.8
CCN1C(=O)[C@H]2[C@@H](c3ccc(-c4ccc(C(C)=O)cc4)cc3)N[C@@](Cc3ccccc3)(C(=O)OC)[C@H]2C1=O	x	n	n	n	n	x
CCC/C=C1/CCCOC(C(=O)NCc2ccc(C)o2)(C(F)(F)F)C1 (configuration not stated)	x	n	n	n	n	x
CCCOc1ccc(C(=O)NC(=S)NNC(=O)c2c(-c3ccccc3)noc2C)cc1	n	70	n	39	69	n
CCCCCCn1c(=O)n2n(c1=O)[C@@H]1CN(S(=O)(=O)c3ccc(C)cc3)C[C@]1(O)[C@@H](OC(=O)NCc1ccc(OC)c(OC)c1)C2	x	x	x	x	n	x
Oc1ccc(C[C@H]2CNCCN2CCc2cc(C(F)(F)F)cc(C(F)(F)F)c2)cc1	x	n	n	n	n	x
CC1CCCCC1NC(=O)CCC(=O)N1CCOc2ccc(Cl)cc21 (configuration not stated)	n	n	n	n	n	x
O=C(NNC(=S)Nc1cccc(C(F)(F)F)c1)c1ccc(Cl)cc1Cl	n	n	n	n	101	89
COC(=O)c1ccccc1-c1ccc(/C=N/NC(N)=O)o1	n	n	n	n	n	x
O=[N+]([O-])c1ccc(Cl)cc1Sc1nc2ccccc2o1	n	n	n	n	n	x
CN1CCN(c2nc(-c3ccccc3)nc(-c3ccccc3)c2C#N)CC1	n	n	n	n	68.8	n	MPTP abs DR=16.7;MPTP cs DR=n
CN(C(=O)c1ccc(NC(=O)C2CCCN(C(=O)OC(C)(C)C)C2)cc1)C1CC1 (configuration not stated)	x	n	n	n	n	x
CC(=O)Nc1cccc(NC(=S)Nc2ccc(F)c(Cl)c2)c1	n	n	n	n	95	87
COc1cc(N(C)C)ccc1C=c1c2ccccc2n2c1cc(-c1ccccc1)[n+]2C	x	x	x	x	56.1	76.7
CNc1nc(-c2c(C)n(C)c3ccc(OC)cc23)cs1	n	n	n	n	n	x
Cn1cc(S(=O)(=O)N2CCc3ccccc32)cc1C(=O)NC(C)(C)C	n	n	n	32.5	50.0	79.5
COc1ccccc1OCCNC(=O)Nc1ccc(Br)cc1	n	n	n	n	84.7	81.7
COc1ccc(C(=O)NNC(=S)NC(=O)c2ccc(OC)cc2)cc1	n	n	n	n	n	x
COc1ccc(-c2noc(CCC(=O)NCCCN3CCN(c4ccccc4F)CC3)n2)cc1	n	n	n	n	54.8	n	MPTP abs DR=8.84;MPTP cs DR=20.4
SMILES	GPR7 antagonist	OX1R antag-1	OX1R antag-2	CHO parental Ca	MPTP inh	Rh123 counter	others
c1ccc(-c2cn(-c3ccccc3)c3ncnc(N4CCCCC4)c23)cc1	n	n	n	n	n	x
COc1ccc(CNC(=O)CCSCc2ccccc2C)cc1	n	n	n	n	n	x
O=[N+]([O-])c1cccc(-c2nnc(-c3ccccc3)o2)c1	n	n	n	n	n	x
COc1ccc(C(C(=O)Nc2ccc3c(c2)OCCO3)n2c(=O)c(-c3ccco3)nc3ccccc32)cc1 (configuration not stated)	x	x	x	x	n	x
O=C(Cn1c(COc2ccccc2)nc2ccccc21)Nc1cc(Cl)cc(Cl)c1	n	n	n	n	92	94
O=S1(=O)N[C@H](c2ccccc2)C[C@H](c2ccc(C(F)(F)F)cc2)O1	n	n	n	n	n	x
CC(=O)c1c(C)[nH]c(C(=O)OCC(=O)Nc2sc3c(c2C#N)CCC(C)C3)c1C (configuration not stated)	n	n	n	n	105	89
Cc1c(O)ccc2c(-c3ccccc3)cc(=O)oc12	n	n	n	n	n	x
Cc1cc(F)ccc1S(=O)(=O)Nc1ccccc1C(=O)Nc1ccccc1-c1nc2ccccc2[nH]1	n	n	n	30.5	72.2	68.5
COc1cc(OC)c(OC)cc1CNC(=O)c1cccc(S(=O)(=O)N2CCc3ccccc3C2)c1	x	x	x	x	98	104
O=C(NCc1ccco1)c1ccccc1NS(=O)(=O)c1cccs1	n	n	n	n	n	x
CCCSc1nnc(NC(=O)Nc2ccccc2)s1	n	n	n	n	90	78
Cc1cc(C(C)(C)C)ccc1OCCOCCN1CCCC1	n	n	n	n	54	n	MPTP abs DR=12;MPTP cs DR=24
N#Cc1ccsc1NC(=O)CSc1ncn[nH]1	n	n	n	n	n	x
CCOc1ccccc1CNS(=O)(=O)c1ccc2c(c1)oc(=O)n2C	n	n	n	n	n	x
Cc1cc(C)c2nc(N(CCCN(C)C)C(=O)c3ccc(S(=O)(=O)N4CCCCCC4)cc3)sc2c1	x	n	n	n	83.3	n	MPTP abs DR=6.37;MPTP cs DR=n
COc1ccc(-c2c[n+]3c4n2CCCCC4=C(c2ccc(Br)cc2)C3)cc1	n	n	n	n	56	68
CN(C)S(=O)(=O)c1cccc(-c2nn(-c3ccccc3)cc2/C=C2\SC(=S)NC2=O)c1	n	n	n	n	97	45
Nc1nc2ccccc2cc1C(=O)NCCCCc1ccccc1	x	x	x	x	94	104
CSc1nsc(SC)c1C(=O)N1CCN(S(=O)(=O)c2ccc(C)cc2)C1C (configuration not stated)	n	n	n	n	n	x
COc1ccc(CCNC(=O)CSc2nnc(-c3ccccc3)o2)cc1OC	x	n	n	n	n	x
Cc1ccccc1Cn1nnc(C(=O)Nc2ccc3c(c2)OCCO3)c1N	x	n	n	n	n	x
CC1=CC(C)C2COC(c3ccc[n+](C)c3)C1C2C (configuration not stated)	n	n	n	n	n	x
Cc1ccc(Cl)c2c1NC(=O)C2=O	x	n	n	n	n	x
O=C(NC(NC(=S)Nc1ccc(Cl)c(Cl)c1)C(Cl)(Cl)Cl)c1ccco1 (configuration not stated)	n	n	n	n	100	100
OCCN1CCN(C(=S)Nc2cccc(C(F)(F)F)c2)CC1	n	n	n	n	94.4!	82.1
O=C(Cc1c(F)c(F)c(F)c(F)c1F)Nc1nc(-c2ccccc2)cs1	n	n	47.9	48.3	54.1	92.5
COc1ccc(NC(=S)NC(NC(=O)c2cccc3ccccc23)C(Cl)(Cl)Cl)c([N+](=O)[O-])c1 (configuration not stated)	n	n	n	n	70	55
FC(F)Oc1ccc(NC(=S)NCC2COc3ccccc3O2)cc1 (configuration not stated)	n	n	n	n	85.2	98.1
